Measured values from ChEMBL document CHEMBL4387744, “Discovery of conolidine derivative DS39201083 as a potent novel analgesic without mu opioid agonist activity” (Bioorg Med Chem Lett, 2019).

What was measured:
Mu-type opioid receptor [1] = biological target: T1, Mu-type opioid receptor (Homo sapiens, UniProt P35372); test: Agonist activity at human mu opioid receptor expressed in CHO cells by cAMP assay; format: cell-based
Procedure, shortened: (§1)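 Human MOR expressed in CHO cells; cAMP read-out. EC50 derived from the cAMP response.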

Mus musculus [2] = test: Analgesic activity in Slc:ddY mouse assessed as inhibition of acetic acid-induced writhings at 30 mg/kg, po relative to control; format: functional
Procedure, shortened: (§2)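 Acetic acid-induced writhing in Slc:ddY mice after oral dosing. Read-out is reduction (% inhibition) of writhing behaviour. ED50 calculated from the dose-response curve of analgesic activity at 10, 30 and 100 mpk.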

Mus musculus [3] = test: Analgesic activity in Slc:ddY mouse assessed as reduction in sum of the time spent in paw licking or biting responses during phase 1 at 30 mg/kg, po dosed 30 mins before formalin injection by formalin test relative to control; format: functional
Procedure, shortened: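 Formalin test in Slc:ddY mice (n = 8). Compound given p.o. at 30 mg/kg; 30 min later 3.5% formalin (20 μL) injected into the hind paw pad. Read-out is the reduction in summed paw licking and biting time over the first 10 min after injection (initial phase).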

[4] = Distribution coefficient between 1-octanol and phosphate buffer, logD of the compound in pH 7.4 buffer; format: physicochemical; conditions: 1-octanol/phosphate buffer
Procedure, shortened: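 Log D measured as partitioning between 1-octanol and phosphate-buffered saline at pH 7.4.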

Mus musculus [5] = species on record: Mus musculus; test: Analgesic activity in Slc:ddY mouse assessed as inhibition of acetic acid-induced writhings; format: functional; procedure, shortened: as §2
Mu-type opioid receptor [6] = biological target: T1, Mu-type opioid receptor; test: Agonist activity at human mu opioid receptor expressed in CHO cells by cAMP assay relative to DAMGO; format: cell-based; procedure, shortened: as §1
Mu-type opioid receptor [7] = biological target: T1, Mu-type opioid receptor; test: Displacement of [3H]-diprenorphine from MOR (unknown origin); format: ADME
[8] = Half life in ddY mouse 10 mg/kg, po; format: ADME, organism-based; conditions: in vivo
Procedure, shortened: (§3)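 Plasma pharmacokinetics in ddY mice after a single oral dose of 10 mg/kg, given as a 0.5 w/v% methylcellulose suspension. Reported values are the average of three.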

[9] = Cmax in ddY mouse 10 mg/kg, po; format: ADME, organism-based; set-up: dose 10 mg/kg, route oral; conditions: in vivo; procedure, shortened: as §3
[10] = AUC in ddY mouse 10 mg/kg, po; format: ADME, organism-based; conditions: in vivo; procedure, shortened: as §3
Mus musculus [11] = test: Analgesic activity in Slc:ddY mouse assessed as inhibition of acetic acid-induced writhings at 3 mg/kg, po relative to control; format: functional
Mus musculus [12] = test: Analgesic activity in Slc:ddY mouse assessed as inhibition of acetic acid-induced writhings at 10 mg/kg, po relative to control; format: functional; procedure, shortened: as §2

T1 sequence (P35372 whole entry): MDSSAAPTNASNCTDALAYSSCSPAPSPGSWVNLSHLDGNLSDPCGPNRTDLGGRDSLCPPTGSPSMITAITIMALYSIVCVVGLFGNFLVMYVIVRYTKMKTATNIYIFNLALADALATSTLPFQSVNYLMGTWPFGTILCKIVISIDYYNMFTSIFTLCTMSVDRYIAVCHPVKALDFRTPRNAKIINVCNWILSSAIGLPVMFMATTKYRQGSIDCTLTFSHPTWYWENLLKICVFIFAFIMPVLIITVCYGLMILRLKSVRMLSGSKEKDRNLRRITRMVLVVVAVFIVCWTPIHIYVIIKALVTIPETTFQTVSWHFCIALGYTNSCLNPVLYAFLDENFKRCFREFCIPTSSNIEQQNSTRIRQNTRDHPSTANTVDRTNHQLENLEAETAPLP

With `C/C=C1/CN2CC[C@H]1C(=O)c1[nH]c3ccccc3c1C2.O=S(=O)(O)O` the EC50 (Mu-type opioid receptor [1]) was greater than 100 µM, the inhibition in vivo at 30 mg/kg (Mus musculus [2]) was 49% and the inhibition in vivo at 30 mg/kg (Mus musculus [3]) was 43%. For the same molecule, the logD [4] was 2.8, the ED50 (Mus musculus [5]) was 32 mg/kg and the Emax (Mu-type opioid receptor [6]) was 13%. The IC50 (Mu-type opioid receptor [7]) was 70 µM.
`CCC12CCN(CC1)Cc1c([nH]c3ccccc13)C2=O.O=S(=O)(O)O` gave a half-life [8] of 1.28 h, an inhibition in vivo at 30 mg/kg (Mus musculus [2]) of 48% and a logD [4] of 3. The Cmax [9] was 710 nM and the AUC [10] was 1.02 µM·h.
In the case of `O=C1c2[nH]c3ccccc3c2CN2CCC1CC2`, the EC50 (Mu-type opioid receptor [1]) is reported as greater than 100 µM, the half-life [8] is reported as 1.17 h and the inhibition in vivo at 30 mg/kg (Mus musculus [2]) is reported as 73%. It also gave a logD [4] of 1.8, an ED50 (Mus musculus [5]) of 11 mg/kg and an Emax (Mu-type opioid receptor [6]) of 13%. It also gave a Cmax [9] of 1160 nM, an AUC [10] of 2.26 µM·h and an IC50 (Mu-type opioid receptor [7]) greater than 100 µM.
For `CC12CCN(CC1)Cc1c([nH]c3ccccc13)C2=O.O=S(=O)(O)O`, the EC50 (Mu-type opioid receptor [1]) was greater than 100 µM, the half-life [8] was 2.33 h and the inhibition in vivo at 30 mg/kg (Mus musculus [2]) was 90 to 94%. For the same molecule, the inhibition in vivo at 30 mg/kg (Mus musculus [3]) was 92%, the inhibition in vivo at 3 mg/kg (Mus musculus [11]) was 23% and the logD [4] was 2.5. The ED50 (Mus musculus [5]) was 7.8 mg/kg, the Emax (Mu-type opioid receptor [6]) was 12% and the Cmax [9] was 1250 nM. For the same molecule, the inhibition in vivo at 10 mg/kg (Mus musculus [12]) was 52%, the AUC [10] was 3.21 µM·h and the IC50 (Mu-type opioid receptor [7]) was 71 µM.
`CCC1CN2CCC1C(=O)c1[nH]c3ccccc3c1C2` (mixture of isomers) showed an inhibition in vivo at 30 mg/kg (Mus musculus [2]) of 50%.
With `C/C=C1/CN2CCC1C(=O)c1[nH]c3c(OC)cccc3c1C2` (racemic) the inhibition in vivo at 30 mg/kg (Mus musculus [2]) was 34% and the logD [4] was 3.3.
In the case of `C/C=C1/CN2CCC1C(=O)c1[nH]c3ccccc3c1C2` (racemic), the inhibition in vivo at 30 mg/kg (Mus musculus [2]) is reported as 49%.
For `C/C=C1/CN2CCC1C(=O)c1c(c3ccccc3n1C)C2` (racemic), the inhibition in vivo at 30 mg/kg (Mus musculus [2]) was 30% and the logD [4] was 3.5.
For `C/C=C1/CN2CCC1C(=O)c1[nH]c3cccc(OC)c3c1C2` (racemic), the inhibition in vivo at 30 mg/kg (Mus musculus [2]) was 42% and the logD [4] was 3.4.
Work on `C/C=C1/CN2CCC1C(=O)c1[nH]c3ccc(OC)cc3c1C2` (racemic) yielded an inhibition in vivo at 30 mg/kg (Mus musculus [2]) of 3% and a logD [4] of 3.1.
`C/C=C1\CN2CCC1C(=O)c1[nH]c3ccccc3c1C2` (racemic) showed an inhibition in vivo at 30 mg/kg (Mus musculus [2]) of 18% and a logD [4] of 3.3.
`C/C=C1/CN2CCC1C(=O)c1[nH]c3cc(OC)ccc3c1C2` (racemic) showed an inhibition in vivo at 30 mg/kg (Mus musculus [2]) of 31% and a logD [4] of 3.1.
For `CC/C=C1/CN2CCC1C(=O)c1[nH]c3ccccc3c1C2` (racemic), the inhibition in vivo at 30 mg/kg (Mus musculus [2]) was 0%.
